# The list is not random: actives were taken first. Their share in the collection is about 1.5%.
# MT1-MMP act inh: blockers of MT1-MMP proenzyme processing, primary screen, HT1080 RFP-PRO-GFP cells, GFP/RFP fluorescence | hit rate 0.061% among 360,000 | GFP/RFP ratio change, % at 20 µM | GFP/RFP ratio fluorescence, overnight; percent of plate control window, DMSO zero;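 active = GFP/RFP ratio change of at least 30% with cell ATP level not reduced by more than half and red fluorescence within 50% of control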
#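 Assay system: HT1080 RFP-PRO-GFP cells | Dosing: 20 µM single dose, 1% DMSO | Incubation: Cells overnight before dosing, compound overnight, 37 °C, 5% CO2 | Evaluation: GFP/RFP fluorescence ratio | Control set: DMSO-only wells and HT1080 RFP-L50D-GFP cell wells as references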
# Fh CTSL1 inh: Fasciola hepatica cathepsin L1 inhibitors, primary screen, counter-screen for PFM18AAP inhibitor project, biochemical, QFRET, fluorogenic peptide substrate; recombinant F. hepatica cathepsin L1, Z-Leu-Arg-MCA fluorescence; inhibition, % at 5.96 µM; hit rate 0.49% among 300,000;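 active = inhibition above the mean of all tested compounds plus 3 SD, set per screening campaign, cut at about 17% in these data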;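 note: 0% = plate median of test compound wells and 100% = 1 µM Z-Phe-Ala-diazomethylketone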
# NRP1-CendR mod: modulators of CendR peptide binding to NRP-1, primary screen, biochemical, fluorescence polarization, uHTS; Neuropilin-1 (Homo sapiens), O14786; FAM-RPARPAR peptide binding to NRP-1; inhibition, % at 25 µM; hit rate 0.85% among 360,000;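 active = inhibition or corrected inhibition above about 18%, plus a signal ratio from 0.5 to 1.5, limit read from the data, passing the limit was not always enough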
# DAGLB inh: DAGLB lipase inhibitors, primary screen, biochemical, fluorescence, HTS. Diacylglycerol lipase-beta (Homo sapiens), Q8NCG7. HEK293T DAGLB membrane lysate, EnzChek fluorogenic substrate. inhibition, % at 5.17 µM. hit rate 0.059% among 340,000; in the data active = inhibition above about 34%;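 note: 0% = enzyme with vehicle and 100% = wells lacking enzyme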
# UCH37 inh: inhibitors of human UCH37 deubiquitinase, primary screen, biochemical, Ub-AMC cleavage, fluorescence; Ubiquitin carboxyl-terminal hydrolase isozyme L5 (Homo sapiens), Q9Y5K5; purified proteasome/UCH37; inhibition, % (test concentration not listed); hit rate 0.33% among 330,000; AID 588478, 2011;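 active = mean inhibition over replicate wells above about 20%, limit read from the data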;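 note: 0% = compound-free wells with enzyme and 100% = wells lacking proteasome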
# Target sequence (Q9Y5K5 whole entry, looked up): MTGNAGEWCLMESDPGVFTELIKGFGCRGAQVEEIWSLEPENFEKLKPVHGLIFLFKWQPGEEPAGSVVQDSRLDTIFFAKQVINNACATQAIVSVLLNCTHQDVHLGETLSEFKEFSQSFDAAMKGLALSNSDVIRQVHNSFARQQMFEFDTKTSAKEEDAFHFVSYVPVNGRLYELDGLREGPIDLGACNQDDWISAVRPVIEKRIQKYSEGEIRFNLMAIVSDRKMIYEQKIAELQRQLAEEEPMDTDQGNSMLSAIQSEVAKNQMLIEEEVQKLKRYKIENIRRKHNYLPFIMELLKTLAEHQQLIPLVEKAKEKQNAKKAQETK
#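 Reagent: Ub-AMC substrate; assay system: Proteasome-associated human UCH37 deubiquitinase; controls: no-proteasome and no-compound wells; read-out: % inhibition of Ub-AMC cleavage fluorescence; timing: 30 min preincubation with enzyme, 25 min cleavage at room temperature; signal: AMC fluorescence from Ub-AMC cleavage, excitation 355 nm, emission 460 nm; buffer or medium: Tris-HCl pH 7.4 plus ovalbumin, ATP-MgCl2, DTT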
# * = called active by the depositor; . = no result given.
SMILES,MT1-MMP act inh,Fh CTSL1 inh,NRP1-CendR mod,DAGLB inh,UCH37 inh
Cc1nccn1CC(=O)NN=Cc1c[nH]c2ccccc12,.,.,.,.,6
O=C(Nc1ccc(Cl)c(C(F)(F)F)c1)[C@@H]1CC=C[C@@H]2CCN(C3CC3)C(=O)[C@@H]21,-3,-1,24*,-1,3
O=C(NCc1ccco1)/C(=C/c1ccco1)NC(=O)c1ccc(Br)o1,-8,17*,-16,-1,2
O=c1c(-n2cncn2)c[nH]n1-c1cccc(Cl)n1,-5,-3,18*,-1,2
COc1cc(C=NN=C2C(=O)Nc3ccccc32)ccc1O,.,.,.,.,18
CC(=O)NC(c1ccccc1)c1cc([N+](=O)[O-])c2cccnc2c1O (stereo not drawn),3,6,9,12,19
COc1ccc(NS(=O)(=O)c2csc(C(=O)N3CCCC3)c2)c(OC)c1,0,-2,19*,0,2
CCOC(=O)c1sc(S(C)(=O)=O)c2c1CCc1conc1-2,-18,42*,12,.,-6
O=[N+]([O-])c1ccccc1NN=Cc1c[nH]c2ccccc12,.,.,.,.,3
O=C(c1ccc(Br)cc1)c1coc2ccc(O)cc12,-3,0,-6,-1,2
Oc1ccc(/C=N/NC(=S)Nc2cccnc2)cc1,2,-2,23*,4,.
CCn1ncc(Br)c1C(=O)Nc1ccn(C23CC4CC(CC(C4)C2)C3)n1,-1,-1,-6,-1,4
O=C(NCc1ccc2c(c1)OCO2)c1ccc(COc2cccc(Cl)c2)o1,-13,22*,5,-4,5
O=C(c1cc2cc([N+](=O)[O-])ccc2oc1=O)N1CCOCC1,4,0,0,0,7
O=C(NC(=S)NC1CCSC1=O)c1ccc([N+](=O)[O-])cc1 (stereo not drawn),-4,3,-4,-1,.
Cc1ccc(S(=O)(=O)N2c3ccccc3CC2C)cc1 (stereo not drawn),-3,2,-5,.,.
COc1ccc(-c2csc(C(O)c3ccccc3)n2)cc1 (stereo not drawn),1,.,23,.,.
CCOC(=O)N1CCN(C(=O)CNC(=O)c2ccc(Br)cc2)CC1,0,3,27*,0,3
O=C(c1cccc(S(=O)(=O)N2CCCC2)c1)N1CCCc2ccccc21,-1,-3,-2,1,1
c1ccc(CCn2nnnc2CN2CCCc3ccccc32)cc1,-122,0,3,-7,2
C[C@@H]1CC=C[C@H]2[C@H]1C(=O)N(Cc1ccccc1)[C@H]2c1ccc(/C=C/c2ccccc2)cc1F,-8,-4,29*,-13,1
COc1ccc(NC(=O)CON=C2CCCc3nonc32)c(OC)c1,.,.,.,.,4
COc1cc(C(=O)Nc2ccccn2)cc(OC)c1OC,-1,18*,5,-4,-2
Cc1c(CC(=O)O)c(=O)oc2cc3occ(-c4ccccc4)c3cc12,4,2,44*,-5,-5
O=C(O)CCC(=NNC(=O)c1ccccc1)c1cccs1,.,.,.,.,4
SMILES,MT1-MMP act inh,Fh CTSL1 inh,NRP1-CendR mod,DAGLB inh,UCH37 inh
O=C(CSc1nc2ccccc2n1Cc1ccccc1Cl)N/N=C/c1ccccc1C(=O)O,0,-3,40*,4,.
CC(=O)CSc1nc2c(c(=O)[nH]c(=O)n2C)n1Cc1cccc(Br)c1,-5,35*,6,1,3
NC(=S)NN=Cc1ccc(-c2cccc([N+](=O)[O-])c2)o1,.,.,.,.,0
CC(=O)N1c2ccc(S(=O)(=O)N3CCCC3C(=O)Nc3ccc(C)cc3)cc2CC1C (stereo not drawn),-1,19*,0,-2,1
Oc1oc(-c2ccccc2)nc1C=NCc1ccncc1,3,36*,1,1,16
Cc1ccc(C)c(NC(=O)C(=O)NCCCN2CCOCC2)c1,-1,-3,33*,1,5
CCONc1ncnc2nonc12,-3,3,-1,-3,5
Cc1cccc(OCC(=O)Nc2cc(C)on2)c1,2,-3,-12,-1,34*
Cc1c(NC(=O)COC(=O)C2(c3ccc(F)cc3)CCCC2)c(=O)n(-c2ccccc2)n1C,4,4,22*,-3,3
CCC(C)C(NC(=O)c1ccccc1NC(=O)c1ccc(OC)cc1)C(=O)NCc1ccco1 (stereo not drawn),-1,45*,-2,1,-19
CCCCc1cc2c(s1)CCCCC2=NO,.,.,.,.,3
COc1ccc(NC(=O)c2cc(C3CCCCN3S(=O)(=O)c3ccc(C#N)cc3)on2)c(C)c1 (stereo not drawn),3,.,0,.,.
CCCNC(=O)c1ccc2c(=O)c(O)c(C)[nH]c2c1,3,2,21*,3,-26
O=C(NN=Cc1ccncc1)/C(=C/c1ccccc1)NC(=O)c1ccccc1,.,.,.,.,5
COc1ccc(/C=C(/NC(=O)c2ccccc2)C(=O)NN=Cc2ccncc2)cc1,.,.,.,.,9
COc1ccc(N(CC(=O)NCc2ccco2)C(=O)CCC(=O)Nc2ccccn2)cc1,-2,.,21*,-1,2
c1cc2c(cc1-n1cnnn1)OCO2,1,-11,4,-1,-1
Cc1cc2cc3c(=O)[nH]c(=O)nc-3n(CC(O)C(O)C(O)CO)c2cc1C (stereo not drawn),-1,.,25*,0,.
COC(=O)[C@H](C)NC(=O)Nc1ccccc1F,9,-4,1,0,0
CCN(CC)C(=O)C1=C(C)NC(=S)NC1c1cccs1 (stereo not drawn),-2,-2,6,1,27*
Cc1cc(C)c2nc(N=C(N)NC(=O)c3ccccc3)nc(C)c2c1,.,.,.,.,-7
CCCc1cc(C(=O)NN=Cc2ccc(C)o2)c2ccccc2n1,.,.,.,.,9
CN(/C=C/C(=C/C=[N+](C)c1ccccc1)OCCCS(=O)(=O)[O-])c1ccccc1,-35,0,-178,-4,21*
O=C(NN=Cc1ccc[nH]1)c1ccccc1[N+](=O)[O-],.,.,.,.,0
Cc1cccc(OCC(=O)NN=Cc2cn(C)c3ccccc23)c1,.,.,.,.,3

# Source: PubChem BioAssay (several laboratories)
